# Columns and labels:
# [1] = test system: Erythrocyte; test: Hemolytic activity in human Red blood cells at 512 microg/ml measured after 1 hrs by absorbance based assay; type: toxicity, cell-based; settings: dose 512 µg/ml
# In short: (§1)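 Titrations in PBS were incubated with freshly collected human red blood cells for 1 h at 37 °C. Controls were 0.1% Triton-X-100 (full lysis) and PBS alone (no lysis). After centrifugation, supernatant OD550 was read. % haemolysis = (AP−AB)/(AC−AB)×100. Data are means and standard error of three biological replicates.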
# [2] = test system: Klebsiella pneumoniae; test: Synergistic antibacterial activity against Klebsiella pneumoniae NCTC 13368 assessed as bacterial growth inhibition incubated for overnight in presence of PBMN by microbroth dilution method relative to control; type: functional
# In short: (§2)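 Adapted broth microdilution in TSB. The test compound was in a 2-fold dilution series, with PMBN added at a fixed 30 µg/mL. Bacteria at OD 0.02 were added, and plates were incubated overnight at 37 °C. Growth/no growth was read as for the MIC (<0.1 OD600).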
# [3] = test system: Klebsiella pneumoniae; test: Synergistic antibacterial activity against Klebsiella pneumoniae M6 assessed as bacterial growth inhibition incubated for overnight in presence of PBMN by microbroth dilution method relative to control; type: functional; in short: as §2
# [4] = test system: Acinetobacter baumannii; test: Synergistic antibacterial activity against Acinetobacter baumannii AYE assessed as bacterial growth inhibition incubated for overnight in presence of PBMN by microbroth dilution method relative to control; type: functional; in short: as §2
# [5] = test system: Pseudomonas aeruginosa; test: Synergistic antibacterial activity against Pseudomonas aeruginosa PAO1 assessed as bacterial growth inhibition incubated for overnight in presence of […] by microbroth dilution method relative to control; type: functional
# In short: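 Fixed-concentration combination MIC in TSB. The first agent was set in a two-fold dilution series (100 µL/well), then 50 µL/well of the second agent at a fixed concentration was added; PMBN was fixed at 30 µg/mL. Bacteria at OD 0.02 (50 µL) went into 150 µL of compounds, overnight at 37 °C. MIC was the lowest concentration without visible growth (<0.1 OD600).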
# [6] = test system: Pseudomonas aeruginosa; test: Synergistic antibacterial activity against Pseudomonas aeruginosa NCTC 13437 assessed as bacterial growth inhibition incubated for overnight in presence of PBMN by microbroth dilution method relative to control; type: functional; in short: as §2
# [7] = test system: Escherichia coli; test: Synergistic antibacterial activity against Escherichia coli NCTC 12923 assessed as bacterial growth inhibition incubated for overnight in presence of PBMN by microbroth dilution method relative to control; type: functional; in short: as §2
# [8] = test system: Klebsiella pneumoniae; test: Synergistic antibacterial activity against […] Klebsiella pneumoniae NCTC 13368 assessed as novobiocin MIC at <=0.25 times MIC incubated for overnight by microbroth dilution checkerboard assay; type: functional
# In short: (§3)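 Checkerboard run under the MIC conditions (TSB, overnight, 37 °C). Antibiotic and lipoguanidine 2-fold series were combined on one plate before bacteria were added. Growth/no-growth was scored as for the MIC (<0.1 OD600). Single-agent MICs were measured on the same plates. Three independent repeats were done.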
# [9] = test system: Klebsiella pneumoniae; test: Synergistic antibacterial activity against […] Klebsiella pneumoniae M6 assessed as novobiocin MIC at <=0.25 times MIC incubated for overnight by microbroth dilution checkerboard assay; type: functional; in short: as §3
# [10] = test system: Acinetobacter baumannii; test: Synergistic antibacterial activity against Acinetobacter baumannii AYE assessed as novobiocin MIC at <=0.25 times MIC incubated for overnight by microbroth dilution checkerboard assay; type: functional
# In short: (§4)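 Checkerboard microdilution under MIC conditions (TSB, overnight, 37 °C). Two-fold series of each agent were combined on one plate before bacteria were added, and single-agent MICs were measured on the same plate. FIC = sum of combination MIC/alone MIC for each agent, taken from the most synergistic well. Three independent repeats, mean ± SD. ≤0.5 was taken as strong synergy and 0.5–<1 as weak.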
# [11] = test system: Acinetobacter baumannii; test: Synergistic antibacterial activity against Acinetobacter baumannii ATCC 17978 assessed as novobiocin MIC at <=0.25 times MIC incubated for overnight by microbroth dilution checkerboard assay; type: functional; in short: as §4
# [12] = test system: Pseudomonas aeruginosa; test: Synergistic antibacterial activity against Pseudomonas aeruginosa PAO1 assessed as novobiocin MIC at <=0.25 times MIC incubated for overnight by microbroth dilution checkerboard assay; type: functional
# In short: (§5)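 Checkerboard microdilution in Tryptic Soy Broth, run like the MIC assay. Overnight TSB cultures were back-diluted to OD 0.01 and added 1:1 to the combined two-fold series of both agents, then incubated overnight at 37 °C. Growth/no-growth was called at <0.1 OD600. MICs alone were read on the same plates. FIC index came from the most synergistic well; three independent repeats, mean ± SD.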
# [13] = test system: Pseudomonas aeruginosa; test: Synergistic antibacterial activity against Pseudomonas aeruginosa NCTC 13437 assessed as novobiocin MIC at <=0.25 times MIC incubated for overnight by microbroth dilution checkerboard assay; type: functional; in short: as §5
# [14] = test system: Escherichia coli; test: Synergistic antibacterial activity against Escherichia coli NCTC 12923 assessed as novobiocin MIC at <=0.25 times MIC incubated for overnight by microbroth dilution checkerboard assay; type: functional; in short: as §4
# [15] = test system: Klebsiella pneumoniae; test: Synergistic antibacterial activity against Klebsiella pneumoniae NCTC 13368 assessed as fold change in novobiocin MIC at <=0.25 times MIC incubated for overnight by microbroth dilution checkerboard assay relative to novobiocin alone; type: functional; in short: as §4
# [16] = test system: Klebsiella pneumoniae; test: Synergistic antibacterial activity against Klebsiella pneumoniae M6 assessed as fold change in novobiocin MIC at <=0.25 times MIC incubated for overnight by microbroth dilution checkerboard assay relative to novobiocin alone; type: functional; in short: as §4
# [17] = test system: Acinetobacter baumannii; test: Synergistic antibacterial activity against Acinetobacter baumannii AYE assessed as fold change in novobiocin MIC at <=0.25 times MIC incubated for overnight by microbroth dilution checkerboard assay relative to novobiocin alone; type: functional; in short: as §4
# [18] = test system: Acinetobacter baumannii; test: Synergistic antibacterial activity against Acinetobacter baumannii ATCC 17978 assessed as fold change in novobiocin MIC at <=0.25 times MIC incubated for overnight by microbroth dilution checkerboard assay relative to novobiocin alone; type: functional; in short: as §4
# [19] = test system: Pseudomonas aeruginosa; test: Synergistic antibacterial activity against Pseudomonas aeruginosa PAO1 assessed as fold change in novobiocin MIC at <=0.25 times MIC incubated for overnight by microbroth dilution checkerboard assay relative to novobiocin alone; type: functional; in short: as §5
# [20] = test system: Pseudomonas aeruginosa; test: Synergistic antibacterial activity against Pseudomonas aeruginosa NCTC 13437 assessed as fold change in novobiocin MIC at <=0.25 times MIC incubated for overnight by microbroth dilution checkerboard assay relative to novobiocin alone; type: functional; in short: as §4
# [21] = test system: Escherichia coli; test: Synergistic antibacterial activity against Escherichia coli NCTC 12923 assessed as fold change in novobiocin MIC at <=0.25 times MIC incubated for overnight by microbroth dilution checkerboard assay relative to novobiocin alone; type: functional; in short: as §4
# [22] = Hemolytic activity in human Red blood cells at 512 microg/ml measured after 1 hrs by absorbance based assay relative to control; type: toxicity, cell-based, Erythrocyte; settings: red blood cells (erythrocytes), at 512 µg/mL, read-out: Activity; in short: as §1
# [23] = test system: Cell membrane; test: Induction of outer membrane permeabilization in Acinetobacter baumannii AYE assessed as increase fluorescence intensity by measuring NPN uptake factor measured immediately for 2 hrs by fluorescence based analysis; type: subcellular
# In short: (§6)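 NPN outer-membrane uptake. Overnight TSB cultures (37 °C, 200 rpm) were subcultured 1:20 for 2 h to mid-log, washed, and resuspended in 5 mM HEPES with 5 mM glucose, pH 7.2. Cells were mixed with assay buffer containing 10 µM NPN, then with compound, polymyxin B (positive control) or buffer. Fluorescence (ex 350, em 420 nm) was monitored immediately for 2 h.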
# [24] = test system: Cell membrane; test: Induction of outer membrane permeabilization in Acinetobacter baumannii ATCC 17978 assessed as increase fluorescence intensity by measuring NPN uptake factor measured immediately for 2 hrs by fluorescence based analysis; type: subcellular; in short: as §6
Compound,Activity [1],inhibition (INH) [2] [%],inhibition (INH) [3] [%],inhibition (INH) [4] [%],inhibition (INH) [5] [%],inhibition (INH) [6] [%],MIC [8] [µg/mL],MIC [9] [µg/mL],MIC [10] [µg/mL],MIC [11] [µg/mL],MIC [12] [µg/mL],MIC [13] [µg/mL],MIC [14] [µg/mL],fold change (FC) [15],fold change (FC) [16],fold change (FC) [17],fold change (FC) [18],fold change (FC) [19],fold change (FC) [20],fold change (FC) [21],other results
CCCCCCCCCCCCNC(=N)NCCCCN,Toxic,<20,<20,<20,<20,<20,–,–,–,–,–,–,–,–,–,–,–,–,–,–,inhibition (INH) [7]: <20%
CCCCCCCC/C=C\CCCCCCCCNC(=N)NCCCCNC(=N)N,Toxic,<20,<20,<20,<20,<20,> 128,1,≤ 0.125,≤ 0.125,> 128,> 128,4,0,>=4,0,>=4,0,0,>=4,inhibition (INH) [7]: <20%
CCCCCCCC/C=C\CCCCCCCCNC(=N)NCCCCN,Toxic,<20,<20,<20,<20,<20,> 128,16,≤ 0.125,≤ 0.125,> 128,> 128,> 128,0,>=4,>=4,>=4,0,0,0,inhibition (INH) [7]: <20%
CCCCCCCCCCNC(=N)NCCCCN,–,<20,<20,<20,<20,<20,16,4,≤ 0.125,0.25,2,8,0.5,>=4,>=4,>=4,>=4,>=4,>=4,>=4,"hemolysis at 1 h, 512 microg/ml [22]: 8.2%; Activity [23]: > 1; Activity [24]: > 1; inhibition (INH) [7]: <20%"
CCCCC/C=C\C/C=C\CCCCCCCCNC(=N)NCCCCN,Toxic,–,–,–,–,–,> 128,64,1,1,> 128,> 128,> 128,0,0,>=4,0,0,0,0,"hemolysis at 1 h, 512 microg/ml [22]: 100%"
CC/C=C\C/C=C\C/C=C\CCCCCCCCNC(=N)NCCCCN,Toxic,–,–,–,–,–,> 128,8,≤ 0.125,≤ 0.125,> 128,> 128,32,0,>=4,>=4,>=4,0,0,0,–

# From ChEMBL document CHEMBL5357066, “Development of Novel Membrane Disrupting Lipoguanidine Compounds Sensitizing Gram-Negative Bacteria to Antibiotics” (ACS Med Chem Lett, 2024)
